The target of assay [1] is T1, Muscarinic acetylcholine receptor M2 (Rattus norvegicus, UniProt P10980).
T1 sequence (P10980 whole entry): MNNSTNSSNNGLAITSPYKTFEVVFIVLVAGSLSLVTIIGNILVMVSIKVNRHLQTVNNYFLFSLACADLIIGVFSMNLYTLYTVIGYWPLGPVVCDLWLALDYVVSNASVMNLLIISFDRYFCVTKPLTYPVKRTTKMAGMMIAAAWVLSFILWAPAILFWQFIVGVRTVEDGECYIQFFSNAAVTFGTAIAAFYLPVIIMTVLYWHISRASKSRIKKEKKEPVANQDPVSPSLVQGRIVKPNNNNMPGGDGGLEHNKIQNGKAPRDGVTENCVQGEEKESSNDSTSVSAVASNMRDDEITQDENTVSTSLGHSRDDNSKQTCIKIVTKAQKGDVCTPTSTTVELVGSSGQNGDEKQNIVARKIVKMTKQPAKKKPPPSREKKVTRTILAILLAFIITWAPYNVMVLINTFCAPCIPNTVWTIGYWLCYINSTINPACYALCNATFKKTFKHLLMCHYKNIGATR
In words: Inhibition of [3H]- Oxo-M binding at Muscarinic acetylcholine receptor M2 in rat brain membranes. It is filed as cell membranes. The gist of the method: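 Rat cortex homogenized in 20 mM HEPES pH 7.4 and centrifuged at 40000g. Membranes incubated 60 min at room temperature with 1 nM (final) [³H]oxotremorine-M and compound. Separated on PEI-soaked GF/C filters and counted by scintillation. Nonspecific binding defined with 10 μM arecoline. Value reported as IC50.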

The target of assay [2] is T2, Muscarinic acetylcholine receptor M1 (Homo sapiens, UniProt P11229).
T2 sequence (P11229 whole entry): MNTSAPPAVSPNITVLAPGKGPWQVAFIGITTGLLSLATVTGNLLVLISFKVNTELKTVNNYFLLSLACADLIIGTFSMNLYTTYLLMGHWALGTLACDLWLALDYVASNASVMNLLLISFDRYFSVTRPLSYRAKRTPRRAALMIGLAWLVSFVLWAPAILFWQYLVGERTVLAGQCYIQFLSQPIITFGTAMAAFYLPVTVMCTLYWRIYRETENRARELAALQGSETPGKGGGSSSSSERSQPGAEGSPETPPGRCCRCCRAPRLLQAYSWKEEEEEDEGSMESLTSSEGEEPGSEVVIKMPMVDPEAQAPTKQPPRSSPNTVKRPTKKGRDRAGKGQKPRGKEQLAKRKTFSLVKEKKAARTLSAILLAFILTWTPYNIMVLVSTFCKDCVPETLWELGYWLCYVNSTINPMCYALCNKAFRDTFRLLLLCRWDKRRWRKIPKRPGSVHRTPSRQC
Description: (§1) Compound was tested for its ability to stimulate phosphoinositol (PI) hydrolysis in the mouse fibroblast cell line A9L-M1 expressing Muscarinic acetylcholine receptor M1 (100 uM concentration). It is filed as functional, cell-based. The gist of the method: (§2)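 A9L mouse fibroblasts stably expressing M1, grown to confluence in DMEM/10% FCS with 1.3 μCi/mL [³H]inositol for 48 h, detached with trypsin and resuspended in HEPES/LiCl buffer (LiCl 10 mM, pH 7.4). Cells incubated 45 min at 37 °C with compound up to 100 μM. Total [³H]inositol phosphates separated by ion exchange and counted.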

Assay [3] can be described thus: Ratio of EC50(CHO-M2) and EC50(A9L-M1). It is filed as functional. The gist of the method: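 Ratio of EC50 for inhibition of forskolin-stimulated cAMP in human-M2 CHO cells to EC50 for PI hydrolysis in A9L-M1 cells, both measured in this work.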
Assay [4] concerns the target T3, Muscarinic acetylcholine receptor M1 (Homo sapiens) (UniProt P11229).
T3 sequence (whole entry): T2 sequence (P11229 whole entry)
The description is as §1. It counts as functional, cell-based. The gist of the method: as §2

The target in assay [5] is T4, Muscarinic acetylcholine receptor M2 (Homo sapiens, UniProt P08172).
T4 sequence (P08172 whole entry): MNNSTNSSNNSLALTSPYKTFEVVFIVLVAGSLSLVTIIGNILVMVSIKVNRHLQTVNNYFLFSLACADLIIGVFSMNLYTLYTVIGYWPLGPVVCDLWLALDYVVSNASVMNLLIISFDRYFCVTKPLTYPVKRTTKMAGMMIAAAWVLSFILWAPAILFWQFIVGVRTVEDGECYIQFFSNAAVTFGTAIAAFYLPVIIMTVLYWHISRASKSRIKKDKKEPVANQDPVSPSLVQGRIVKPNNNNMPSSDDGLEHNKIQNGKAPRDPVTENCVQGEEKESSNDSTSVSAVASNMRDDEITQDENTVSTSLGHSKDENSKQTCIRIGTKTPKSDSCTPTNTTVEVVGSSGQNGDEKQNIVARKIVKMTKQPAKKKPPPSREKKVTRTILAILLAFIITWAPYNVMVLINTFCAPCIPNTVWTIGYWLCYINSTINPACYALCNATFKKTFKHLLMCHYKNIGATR
In words: Compound was tested for its potency at M-2 receptor by inhibiting forskolin induced c-AMP formation in CHO-M2 cells human M2 receptor. It is filed as functional, cell-based. The gist of the method:
(§3)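 CHO cells transfected with human M2 receptor plasmid and cultured with atropine and methotrexate; atropine withdrawn overnight. Cells detached with PBS/1 mM EDTA, then preincubated 30 min at 0 °C in DMEM/20 mM HEPES pH 7.4 with 0.5 mM IBMX. Compound added and 10 μM forskolin (final) started a 10 min, 37 °C incubation, stopped with ice-cold ethanol. cAMP measured by radioimmunoassay.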

The target of assay [6] is T1, Muscarinic acetylcholine receptor M2. Description: In vitro Muscarinic acetylcholine receptor M2 binding was evaluated in rat brain membranes by using [3H]- Oxo-M. It counts as cell membranes. The gist of the method:
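Rat cortex homogenized in 20 mM Hepes pH 7.4 and spun 10 min at 40000g; pellet resuspended and incubated with [3H]oxotremorine-M (1 nM final) plus test drug for 60 min at room temperature. Bound and free separated by vacuum filtration on PEI-presoaked GF/C filters, then scintillation counting.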

Assay [7] has as its target T2, Muscarinic acetylcholine receptor M1. In words: Stimulation of phosphoinositol hydrolysis in the mouse fibroblast cell line A9L-M1 expressing Muscarinic acetylcholine receptor M1. It counts as functional, cell-based.
Assay [8] has as its target T5, Muscarinic acetylcholine receptor M2 (Homo sapiens) (UniProt P08172).
T5 sequence (whole entry): T4 sequence (P08172 whole entry)
Description: Compound was tested for its potency towards Muscarinic acetylcholine receptor M2 by inhibiting forskolin induced c-AMP formation in CHO-M2 cells expressing human Muscarinic acetylcholine receptor M2 receptor. It is filed as functional, cell-based. The gist of the method: as §3

Assay [9] concerns the target T4, Muscarinic acetylcholine receptor M2. Description: Compound was tested for its potency towards Muscarinic acetylcholine receptor M2 by inhibiting forskolin induced c-AMP formation in CHO-M2 cells. It is filed as functional, cell-based. The gist of the method: (§4)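 Human M2 receptor plasmid transfected into CHO cells […], cultured in DMEM/10% FBS with 1 μM atropine and 1 μM methotrexate; atropine-free medium overnight before assay. Cells detached with PBS + 1 mM EDTA, washed into DMEM + 20 mM HEPES pH 7.4 + 0.5 mM IBMX, preincubated 30 min at 0 °C. Forskolin 10 μM final, 10 min at 37 °C; ethanol stop; cAMP by radioimmunoassay.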

In assay [10] the target is T5, Muscarinic acetylcholine receptor M2 (Homo sapiens). Description: Inhibition of forskolin induced c-AMP formation in CHO-M2 cells expressing human M2 receptor. It is filed as functional, cell-based. The gist of the method:
as §3

The target is the same in assay [11]. Description: Compound was tested for its potency at Muscarinic acetylcholine receptor M2 by inhibiting forskolin induced c-AMP formation in CHO-M2 cells expressing human M2 receptor. It is filed as functional, cell-based. The gist of the method: as §4

Data on 20 compounds can be found in ChEMBL document CHEMBL1132230, “1-(1,2,5-Thiadiazol-4-yl)-4-azatricyclo[2.2.1.0(2,6)]heptanes as new potent muscarinic M1 agonists: structure-activity relationship for 3-aryl-2-propyn-1-yloxy and 3-aryl-2-propyn-1-ylthio derivatives” (J Med Chem, 1999).

SMILES strings stand for the structures.

By IC50 is commonly meant the point on the concentration scale where inhibition reaches its midpoint. Low readings indicate greater potency in that assay, high ones weaker potency in that assay. Broadly, the EC50 is the midpoint of the concentration-response curve.

Regarding `Fc1cccc(C#CCOc2nsnc2C23CN4CC2C3C4)c1`, the concentration for half-maximal inhibition (IC50) in assay [1] came out at 21 nM. Besides, the EC50 in assay [2] came to 4.9 nM; in assay [5], 683 nM. Further, in assay [3], the Ratio came out at 139. This compound also showed a Max in assay [4] of 91%.
With `COc1cccc(C#CCO/N=C2\CN3CCC2C3)c1` (stereo not given), the half-inhibitory concentration (IC50) in assay [6] came to 150 nM. Besides, in [3], the Ratio came to 4. Also, the EC50 in assay [7] was determined as 7120 nM; in assay [9] it was 26700 nM. Also, the Max in assay [8] was determined as 89%.
As to `Clc1cccc(C#CCSc2nsnc2C23CN4CC2C3C4)c1`, in assay [1], the IC50 was 49 nM. In [10], this compound yielded a Max of 96%. Further, the Ratio in [3] came to 74. The values for the concentration giving a half-maximal response (EC50) in assay [7] and in [5] were 9 nM and 673 nM, respectively.
On to `Clc1cc(Cl)cc(C#CCOc2nsnc2C23CN4CC2C3C4)c1`, for which, in assay [1], the concentration for half-maximal inhibition (IC50) came out at 1690 nM. In addition, the Max in assay [10] was found to be 23%. This compound also came in with a concentration giving a half-maximal response (EC50) in assay [7] of 1200 nM.
`Fc1cc(Cl)cc(C#CCSc2nsnc2C23CN4CC2C3C4)c1` registered a half-inhibitory concentration (IC50) in assay [1] of 142 nM. The Max in assay [10] is 90%. Further, in assay [3], the Ratio amounted to 17. Besides, the 50% effective concentration (EC50) was found to be 46 nM in assay [7] and 763 nM in assay [5].
Regarding `C(#Cc1ccccc1)CSc1nsnc1C12CN3CC1C2C3`, the 50% inhibitory concentration (IC50) in assay [1] worked out at 27 nM. The same compound gave a Max in assay [10] of 106%. In addition, in assay [3], the Ratio amounted to 14. Further, the EC50 stood at 61.9 nM in [7] and 853 nM in assay [5].
The matching figures for `Clc1cc(Cl)cc(C#CCSc2nsnc2C23CN4CC2C3C4)c1`: 788 nM, 84%, 0.3, 1810 nM and 528 nM.
On the same counts, the results for `Fc1ccc(C#CCOc2nsnc2C23CN4CC2C3C4)cc1` are 10 nM, 109%, 11, 71 nM and 791 nM.
On the same counts, the results for `Clc1cccc(C#CCOc2nsnc2C23CN4CC2C3C4)c1` are 47 nM, 101%, 217, 10.5 nM and 2280 nM.
In assay [1], `Fc1cc(Cl)cc(C#CCOc2nsnc2C23CN4CC2C3C4)c1` gave an IC50 of 92 nM. Also, the Max in assay [10] is 76%. Moreover, in assay [3], the Ratio turned out to be 13. Further, the EC50 in assay [7] is 110 nM; in [5], 1480 nM.
In assay [1], `CN1CCC=C(c2nsnc2OCC#Cc2ccccc2)C1` returned a half-inhibitory concentration (IC50) of 14 nM. In [10], this compound returned a Max of 115%. Also, in assay [3], the Ratio turned out to be 2.
`Clc1ccc(C#CCSc2nsnc2C23CN4CC2C3C4)cc1` displayed an IC50 in assay [1] of 242 nM. Besides, the Max in [10] amounted to 76%. Also, the Ratio in assay [3] is 1. The EC50 in [7] was 107 nM; in assay [5], 80 nM.
The matching figures for `Fc1cccc(C#CCSc2nsnc2C23CN4CC2C3C4)c1`: 26 nM, 106%, 362, 2.5 nM and 904 nM.
As for `Fc1ccc(C#CCSc2nsnc2C23CN4CC2C3C4)cc1`, the IC50 in assay [1] came out at 20 nM. The compound also displayed a Max in assay [10] of 88%. Besides, in assay [3], the Ratio turned out to be 18. Besides, the results for the EC50 in [7] and in assay [5] were 4.5 nM and 83 nM, respectively.
In assay [1], `Fc1cc(F)cc(C#CCSc2nsnc2C23CN4CC2C3C4)c1` gave an IC50 of 28 nM. This compound also registered a Max in assay [10] of 79%. For the same compound, the Ratio in assay [3] came to 218. In addition, the EC50 in assay [7] is 7.6 nM; in [5] it was 1660 nM.
As to `C[N+](C)(C)CCOC(N)=O`, the Max in [8] is 100%.
As to `CCCCCCOc1nsnc1C1=CCCN(C)C1` [XANOMELINE], in [6], the IC50 is 16 nM. For the same compound, in [8], the Max is 82%.
For the compound `C(#Cc1ccccc1)COc1nsnc1C12CN3CC1C2C3`, the half-maximal inhibitory concentration (IC50) in [1] was 16 nM. Besides, the Ratio in assay [3] is 11. In addition, the Max in assay [11] came to 99%.
`Fc1cc(F)cc(C#CCOc2nsnc2C23CN4CC2C3C4)c1` displayed a half-inhibitory concentration (IC50) in [1] of 30 nM. The Max in assay [10] amounted to 68%. Also, the Ratio in assay [3] was 133. Moreover, the figures for the EC50 in assay [7] and in assay [5] were 20.2 nM and 2690 nM, respectively.
In assay [1], `Clc1ccc(C#CCOc2nsnc2C23CN4CC2C3C4)cc1` returned a concentration for half-maximal inhibition (IC50) of 63 nM. Moreover, in assay [10], the Max worked out at 102%. Moreover, a half-maximal response in assay [5] (EC50) required 1210 nM.
